Laboratory results: ChEMBL document CHEMBL1127357, “Synthesis and biochemical evaluation of a series of aminoflavones as potential inhibitors of protein-tyrosine kinases p56lck, EGFr, and p60v-src” (J Med Chem, 1994)

Key:
[1] = target: Tyrosine-protein kinase Lck (Bos taurus); assay: In vitro inhibition of protein-tyrosine activity of p56lck enzyme in presence of 50 uM ATP
[2] = target: Epidermal growth factor receptor (Homo sapiens, UniProt P00533); assay: Inhibition of in vitro activity of EGFr enzyme from A431 cells in presence of 5 uM ATP; format: cell-based, A-431
Sequence of Epidermal growth factor receptor (P00533 whole entry): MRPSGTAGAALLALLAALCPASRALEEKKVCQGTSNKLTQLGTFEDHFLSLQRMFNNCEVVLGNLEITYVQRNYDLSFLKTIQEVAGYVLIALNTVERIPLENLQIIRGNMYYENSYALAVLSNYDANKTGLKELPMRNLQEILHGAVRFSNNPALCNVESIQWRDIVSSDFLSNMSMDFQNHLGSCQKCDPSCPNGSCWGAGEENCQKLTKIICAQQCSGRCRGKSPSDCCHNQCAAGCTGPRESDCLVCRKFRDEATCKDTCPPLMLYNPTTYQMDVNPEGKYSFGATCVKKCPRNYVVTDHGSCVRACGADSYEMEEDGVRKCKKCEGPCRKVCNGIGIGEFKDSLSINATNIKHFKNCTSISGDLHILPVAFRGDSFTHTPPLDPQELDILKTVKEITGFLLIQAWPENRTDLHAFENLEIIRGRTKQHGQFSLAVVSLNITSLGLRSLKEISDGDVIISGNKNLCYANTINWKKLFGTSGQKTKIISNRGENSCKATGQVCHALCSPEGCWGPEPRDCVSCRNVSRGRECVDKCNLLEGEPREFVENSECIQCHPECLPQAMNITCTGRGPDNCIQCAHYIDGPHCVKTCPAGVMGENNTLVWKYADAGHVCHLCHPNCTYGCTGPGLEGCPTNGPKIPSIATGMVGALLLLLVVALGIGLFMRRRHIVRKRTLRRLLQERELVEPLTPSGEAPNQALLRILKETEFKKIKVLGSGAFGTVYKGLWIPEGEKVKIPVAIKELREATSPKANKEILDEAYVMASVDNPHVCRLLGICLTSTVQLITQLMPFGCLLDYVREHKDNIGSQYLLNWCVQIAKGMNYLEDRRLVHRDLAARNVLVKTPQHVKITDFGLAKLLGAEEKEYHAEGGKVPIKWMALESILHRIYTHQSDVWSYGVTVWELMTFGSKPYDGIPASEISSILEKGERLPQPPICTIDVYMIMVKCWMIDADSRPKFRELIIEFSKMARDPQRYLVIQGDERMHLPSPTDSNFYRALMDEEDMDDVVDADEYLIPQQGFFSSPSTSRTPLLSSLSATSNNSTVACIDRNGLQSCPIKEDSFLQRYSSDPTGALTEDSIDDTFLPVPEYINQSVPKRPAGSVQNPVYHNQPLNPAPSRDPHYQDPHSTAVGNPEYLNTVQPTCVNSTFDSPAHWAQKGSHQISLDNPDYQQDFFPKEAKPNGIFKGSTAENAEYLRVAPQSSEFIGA
How it was run: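 EGFr from human A431 shed membrane vesicles, solubilised in 4% Triton X-100/10% glycerol; 10 μg vesicle protein. Buffer 20 mM HEPES pH 7.4, 15 mM MgCl2, 4 mM MnCl2, 0.02% BSA, 5 μM [32P]ATP, 25 μg Glu:Ala:Tyr (6:3:1) copolymer, 250 ng EGF. 10 min at room temperature; TCA/pyrophosphate quench, filter wash, scintillation counting; autophosphorylation controls included.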

| Structure (SMILES) | IC50 [1] | IC50 [2] |
| --- | --- | --- |
| Nc1ccc(-c2cc(=O)c3cc(O)cc(N)c3o2)cc1 | 117 µM | > 100 µM |
| Nc1ccc(-c2cc(=O)c3cc(N)cc(N)c3o2)cc1 | 106 µM | > 100 µM |
| Nc1ccc(-c2cc(=O)c3cc(N)ccc3o2)cc1 | 103 µM | 8.7 µM |
| O=c1cc(-c2ccc([N+](=O)[O-])cc2)oc2cc(O)c([N+](=O)[O-])cc12 | > 2000 µM |  |
| COc1cc(N)c2oc(-c3cccc(N)c3)cc(=O)c2c1 |  | > 100 µM |
| Nc1ccc(-c2cc(=O)c3ccc(O)c(N)c3o2)cc1 | 328 µM | > 100 µM |
| Nc1ccc(-c2cc(=O)c3c(O)ccc(N)c3o2)cc1 | 326 µM | > 100 µM |
| Nc1ccc(-c2cc(=O)c3c(N)c(O)c(N)cc3o2)cc1 | 18 µM | > 100 µM |
| COc1cc([N+](=O)[O-])c2oc(-c3ccc([N+](=O)[O-])cc3)cc(=O)c2c1 | > 2000 µM |  |
| Nc1cccc(-c2cc(=O)c3cc(N)c(O)cc3o2)c1 | 502 µM | > 100 µM |
| Nc1cccc(-c2cc(=O)c3cc(N)ccc3o2)c1 | 200 µM | > 100 µM |
| O=c1cc(-c2ccc([N+](=O)[O-])cc2)oc2c([N+](=O)[O-])cc(O)cc12 | > 2000 µM |  |
| COc1ccc(N)c2oc(-c3ccc(N)cc3)cc(=O)c12 |  | > 100 µM |
| Nc1ccc(-c2cc(=O)c3cc(N)c(O)c(N)c3o2)cc1 | 754 µM | > 100 µM |
| COc1ccc([N+](=O)[O-])c2oc(-c3ccc([N+](=O)[O-])cc3)cc(=O)c12 | > 2000 µM |  |
| Nc1ccc(-c2cc(=O)c3c(O)c(N)ccc3o2)cc1 | 223 µM | > 100 µM |
| O=c1cc(-c2ccc([N+](=O)[O-])cc2)oc2ccc([N+](=O)[O-])c(O)c12 | > 2000 µM |  |
| COc1cc(N)c2oc(-c3ccc(N)cc3)cc(=O)c2c1 | 382 µM | > 100 µM |
| Nc1ccc(-c2cc(=O)c3cccc(N)c3o2)cc1 | 123 µM | > 100 µM |
| O=c1cc(-c2ccc([N+](=O)[O-])cc2)oc2c([N+](=O)[O-])c(O)ccc12 | 1880 µM |  |
| O=c1cc(-c2ccc([N+](=O)[O-])cc2)oc2c([N+](=O)[O-])ccc(O)c12 | > 2000 µM |  |
| Nc1cccc(-c2cc(=O)c3c(N)c(O)c(N)cc3o2)c1 | 46 µM | 7.8 µM |
| O=c1cc(-c2ccc([N+](=O)[O-])cc2)oc2c([N+](=O)[O-])cccc12 | > 2000 µM |  |
| Nc1ccc(-c2cc(=O)c3cc(N)c(O)cc3o2)cc1 | 141 µM | 14.1 µM |
| O=c1cc(-c2ccc([N+](=O)[O-])cc2)oc2ccc([N+](=O)[O-])cc12 | > 2000 µM |  |
